From PubChem
Hits are enriched below; roughly 1.9% of the tested compounds scored in any of these assays.
CXCR6 inh: inhibitors of human CXCR6 receptor; CHO-K1 PathHunter CXCR6 beta-arrestin, luminescence; inhibition, % at 20 µM; AID 602244; O00574; 360,000 compounds, 0.36% hits; in the data active = inhibition above about 34%, passing the limit was not always enough;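 also: antagonist mode with CXCL16 agonist at 10 nM final; 0% = 10 nM CXCL16 with DMSO and 100% = unstimulated wells without agonist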
H9c2 TAG inh: reduces triacylglycerol accumulation in H9c2 cells. AID 651582. 230,000 compounds, 0.66% hits. Nile Red lipid (TAG) fluorescence; cells loaded with 200 µM oleic acid. inhibition, % at 12.5 µM;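 active = pattern-corrected inhibition of lipid staining of at least 50% with the nuclear-stain viability signal not falling by more than 50%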;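 also: 0% = DMSO wells and 100% = triacsin C control wells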
EBI2 block: blocks human EBI2 receptor beta-arrestin signaling; inhibition, % at 5 µM; EBI2 beta-arrestin recruitment, luminescence, 7a,25-OHC stimulated; AID 651636; 360,000 compounds, 0.81% hits; P32249; in the data active = inhibition above about 38%;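 also: enzyme fragment complementation signal reports receptor beta-arrestin coupling in cells; 0% = agonist plus DMSO wells and 100% = wells without agonist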
Target sequence (P32249 whole entry, looked up, the tested form may be a part): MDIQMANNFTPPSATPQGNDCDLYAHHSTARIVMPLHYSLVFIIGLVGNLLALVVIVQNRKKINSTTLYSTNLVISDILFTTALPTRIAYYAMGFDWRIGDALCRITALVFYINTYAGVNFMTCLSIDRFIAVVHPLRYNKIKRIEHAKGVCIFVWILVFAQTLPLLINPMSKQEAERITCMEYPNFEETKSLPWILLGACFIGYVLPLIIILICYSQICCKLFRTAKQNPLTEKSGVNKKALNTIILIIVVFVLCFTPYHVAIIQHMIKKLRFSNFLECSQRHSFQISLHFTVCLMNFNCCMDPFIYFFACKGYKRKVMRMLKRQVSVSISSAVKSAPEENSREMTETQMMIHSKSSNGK
APJ antag: blocks the human apelin receptor APJ; AID 2521; 330,000 compounds, 0.32% hits; P35414; inhibition, % at 20 µM; CHO-K1 APJ beta-arrestin complementation, luminescence;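 active = inhibition above about 40% at 20 µM, limit read from the data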;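 also: cells challenged with 10 nM apelin-13 agonist together with compound; plate controls were apelin-13 plus DMSO wells for no effect and DMSO wells lacking apelin-13 for full effect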
APJ agonist: APJ receptor agonism | activation, % at 20 µM | 330,000 compounds, 0.11% hits | AID 2520 | P35414 | CHO-K1 APJ PathHunter beta-arrestin, luminescence; 0% DMSO wells, 100% apelin;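 active = activation more than six SD over the plate average, tested at 20 µM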;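 also: 0% = DMSO alone and 100% = apelin-13 at 10 nM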
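Assay system: CHO-K1 cells stably expressing ProLink-tagged human APJ and arrestin–beta-gal acceptor. Compound dosing: 20 µM single point, 1% DMSO. Times: 16-18 h seeding, 90 min dark compound exposure, 60 min detection. Detection: beta-gal luminescence. Evaluation: APJ–arrestin association signal. Controls: negative DMSO alone, positive Apelin-13 at 10 nM.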
CCR6 antagonist: blocks CCL20-driven beta-arrestin recruitment at human CCR6; 340,000 compounds, 0.49% hits; CHO-K1 CCR6 PathHunter beta-arrestin, luminescence, CCL20-stimulated; P51684; inhibition, % at 20 µM;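 active = compounds whose inhibition of the agonist-driven luminescence signal at 20 µM reaches about 50%, limit read from the data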;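 also: cells stimulated with CCL20 at 14 nM final; plate controls were DMSO with CCL20 for no effect and DMSO without agonist for full effect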
EBI2 antag conf: EBI2 (human) antagonism, single concentration confirmation; EBI2 beta-arrestin luminescence, 7a,25-OHC antagonism; inhibition, % at 5 µM; shares compounds with EBI2 block; 2,400 compounds, 29% hits; AID 651997;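 active = inhibition of at least 50%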
EBI2 ag: counter-screen for EBI2 antagonists: EBI2 agonist activity. activation, % at 5 µM. shares compounds with EBI2 block. EBI2-expressing cells, agonist mode, luminescence, 60 min; 0% vehicle, 100% 7α,25-dihydroxycholesterol control. AID 652000. 2,400 tested, under 10 active;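 active = activation of at least 50%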
bGal cs: counter-screen for EBI2 antagonists: E. coli beta-galactosidase inhibition; shares compounds with EBI2 block; purified beta-galactosidase, luminescent Galacton Star, 15 min; inhibition, % at 5 µM; 2,400 compounds, 1% hits; AID 652176;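 active = replicate-average signal at least 3 plate SD below neutral wells, shown as high inhibition, flagging enzyme-inhibiting false positives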;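 also: 0% = DMSO wells with enzyme and 100% = wells lacking enzyme; higher means stronger loss of beta-gal luminescence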
* = called active by the depositor; x = no result shown.

SMILES	CXCR6 inh	H9c2 TAG inh	EBI2 block	APJ antag	APJ agonist	CCR6 antagonist	EBI2 antag conf	EBI2 ag	bGal cs
COc1ccc(OCCNC(=O)c2ccc3nc(C)c(N(C)Cc4ccc(NC(C)=O)cc4)n3c2)cc1	-2	-8	55*	x	x	x	16	-2	-9
Cc1cccc(OCC(=O)N2CCC3(CC2)CC(=O)c2ccccc2O3)c1	-2	-4	31	10	-1	7	x	x	x
O=C(Nc1ccccc1-c1ccccc1)c1ccc(Cl)c([N+](=O)[O-])c1	-12	0	53*	7	-1	22	38	0	-1
CC(=NCCc1c(C)[nH]c2ccc(OCc3ccccc3)cc12)C1=C(O)CC(c2ccccc2)CC1=O (centres undefined)	9	9	46*	7	0	8	25	0	5
CCN=C1S/C(=C\c2cn(CC)c3ccccc23)C(=O)N1CC	-15	26	17	4	-4	18	x	x	x
CCOC(=O)c1ccc(Nc2ncnc3c2cnn3C)cc1	-5	x	-6	-7	5	0	x	x	x
CC(=N)C1=C(O)CC(c2ccccc2)CC1=O (centres undefined)	4	x	1	8	0	7	x	x	x
COC(=O)c1cc2c(ccn2-c2ccc(F)cc2)n1Cc1ccc(OC)cc1	8	x	44*	6	2	26	19	0	5
CCN(CC)CCC(c1cc(OC)c(OC)c(OC)c1)c1c(OC)cc(OC)c2c(C)cc(=O)oc12 (centres undefined)	-3	17	-6	2	-6	9	x	x	x
O=C(/C=C/c1cccc(Br)c1)N1CCN(c2ccccn2)CC1	6	0	77*	4	-1	11	46	1	-10
Cc1ccc(OCC(=O)N2CCN(C(=O)c3cccc(F)c3)CC2)cc1	2	-13	84*	9	-2	2	49	2	5
O=S1(=O)N[C@@H](Cc2ccccc2)COc2cc(N3CC[C@H](O)C3)ccc21	2	x	-8	x	x	x	x	x	x
CCOC(=O)c1c(NC(=O)C2=C(C)NC(=S)NC2c2ccc(C)cc2)sc(C)c1C (centres undefined)	10	x	92*	9	-3	12	48	-2	-13
CS(=O)(=O)c1cccc(-c2nnc(NC(=O)C3=COCCO3)o2)c1	7	15	1	3	-2	-2	x	x	x
CCc1nc2ccc(C(=O)Nc3cc(-c4ccccc4)ccc3OC)cn2c1N(C)CCCc1ccccc1	14	21	27	x	x	x	x	x	x
COc1ccc(NC(=O)c2ccc(COCC(F)(F)C(F)F)cc2)cc1	-6	x	44*	-10	-2	16	21	0	-17
COc1cc2ccccc2cc1C(=O)Nc1ccc(N2CCN(C)CC2)cc1	0	x	3	1	3	13	x	x	x
Cc1cc(OCC(=O)N2CCN(c3ccccn3)CC2)cc(C)c1Br	5	-1	62*	-5	3	-3	65*	1	-2
Cc1ccc(S(=O)(=O)N2CCN(C(=O)c3ccc(-n4cncn4)c([N+](=O)[O-])c3)CC2)c(C)c1	-17	-19	64*	x	x	x	23	0	-13
CCC1CCCCN1CCCNC(=O)c1ccc2c(c1)c(C)c(C)n2C (centres undefined)	1	x	0	18	4	-4	x	x	x
COc1ccc(C/C(N)=N/OC(=O)c2ccc(Cl)cc2)cc1	-27	10	13	-19	7	-4	x	x	x
O=c1c2oc3ccccc3c2ncn1Cc1cccc(Cl)c1	-4	1	48*	9	-4	4	10	1	5
CCOC(=O)C1CCN(C(=O)c2cc3c(C)cc(C)cc3[nH]2)CC1	-4	x	46*	0	-3	8	31	1	5
COc1ccc(-c2nc3cc(C)c(Br)c(C)n3c2Cc2ccccc2C(F)(F)F)cc1OC	1	x	41*	x	x	x	39	0	-15
CN(C)N=Nc1ccc(-c2cn(Cc3ccccc3)cn2)cc1	1	x	45*	-27	0	-14	39	1	0
SMILES	CXCR6 inh	H9c2 TAG inh	EBI2 block	APJ antag	APJ agonist	CCR6 antagonist	EBI2 antag conf	EBI2 ag	bGal cs
O=S1(=O)CC(N2CCN(CCO)CC2)CN1Cc1cn(Cc2ccc(F)cc2)nn1 (centres undefined)	-8	x	-16	x	x	x	x	x	x
O=S(=O)(NCc1ccc(F)cc1)c1ccccc1Br	-4	-6	4	-4	-5	-10	x	x	x
CCCCC(=O)N(C)c1c(C)nc2ccc(C(=O)N(CC)CCN(C)C)cn12	-4	-3	6	x	x	x	x	x	x
O=C1C=C(c2ccc3ccccc3c2)C[C@@H](c2ccc(Cl)cc2)C1	3	-2	74*	3	-5	16	70*	-1	-5
CSC1=C(C#N)C(c2ccccc2Cl)C(C(C)=O)=C(C)N1 (centres undefined)	8	x	65*	10	-1	-3	48	3	10
CC1=C(C(=O)OCc2ccc3c(c2)OCO3)C(c2ccc(Cl)cc2)NC(=O)N1 (centres undefined)	5	x	9	-2	3	0	x	x	x
O=C(/C=C/c1ccc2ccccc2n1)N1CCN(S(=O)(=O)c2ccc(F)cc2)CC1	-8	-1	50*	5	-5	19	39	1	11
Cc1ccc(/C=C/C(=O)c2ccc(C)cc2)cc1	1	18	61*	-2	-2	1	66*	2	2
CC(C)(C)Cc1c(-c2ccc(F)cc2)nc2ccc(Br)cn12	6	-7	-27	x	x	x	x	x	x
COc1cccc(C(=O)N2CCN(C(=O)COc3ccc4ccccc4c3)CC2)c1	1	x	95*	-7	-4	-3	78*	1	8
NC(CCCCc1ccccc1)c1cccc2ccccc12 (centres undefined)	x	x	x	0	3	x	x	x	x
CN(Cc1ccccc1)C(=O)CCn1c(=O)c2cccn2c2cccnc21	-1	x	-3	-26	0	7	x	x	x
N#Cc1nc(COc2ccccc2)oc1N1CCC(Cc2ccccc2)CC1	12	-58	70*	-2	-4	13	20	-1	-4
COc1ccc(C(=O)/C=C/c2ccc(C)cc2)c(OC(=O)c2ccc([N+](=O)[O-])cc2)c1	-6	-1	82*	13	0	14	28	-1	-13
COc1ccc(-n2nnc3c(=O)n(CC(=O)N4CCCc5ccccc54)cnc32)cc1	2	2	0	20	3	16	x	x	x
